# Assay results from ChEMBL document CHEMBL1212776, “Novel ambler class A carbapenem-hydrolyzing beta-lactamase from a Pseudomonas fluorescens isolate from the Seine River, Paris, France” (Antimicrob Agents Chemother, 2010).
# Assays:
# Pseudomonas fluorescens [1] = experiment: Activity at Pseudomonas fluorescens PF-1 beta-lactamase BIC-1 expressed in Escherichia coli DH10B carrying pSau1
# Escherichia coli [2] = experiment: Antimicrobial activity against Escherichia coli DH10B harbouring recombinant plasmid pSau1 expressing beta-lactamase BIC-1 from Pseudomonas fluorescens PF-1 by Etest; assay type: functional
# Pseudomonas fluorescens [3] = experiment: Antimicrobial activity against Pseudomonas fluorescens isolate PF-1 expressing beta-lactamase BIC-1 by Etest; assay type: functional
# How it was run: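 MIC for isolate PF-1 by Etest, interpreted per CLSI recommendations. Cultures grown in Trypticase soy broth, 37°C, 18 h.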
# Escherichia coli [4] = experiment: Antimicrobial activity against Escherichia coli DH10B by Etest; assay type: functional
# How it was run: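 MIC by Etest, interpreted per CLSI recommendations. Reference strain E. coli DH10B without recombinant plasmid; cultures grown in Trypticase soy broth at 37°C for 18 h.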
# Escherichia coli [5] = experiment: Antimicrobial activity against Escherichia coli DH10B by Etest in presence of 4 ug/ml of clavulanic acid; assay type: functional
# How it was run: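 Etest MIC with clavulanic acid held at a fixed 4 μg/ml alongside the β-lactam, read per CLSI recommendations. Strain E. coli DH10B; cultures grown in TS broth at 37°C for 18 h.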
# Pseudomonas fluorescens [6] = experiment: Antimicrobial activity against Pseudomonas fluorescens isolate PF-1 expressing beta-lactamase BIC-1 by Etest in presence of 4 ug/ml of clavulanic acid; assay type: functional
# How it was run: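 MIC for isolate PF-1 by Etest, with clavulanic acid held at a fixed 4 μg/ml and the β-lactam varied. Interpreted per CLSI recommendations.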
# Escherichia coli [7] = experiment: Antimicrobial activity against Escherichia coli DH10B harbouring recombinant plasmid pSau1 expressing beta-lactamase BIC-1 from Pseudomonas fluorescens PF-1 by Etest in presence of 4 ug/ml of clavulanic acid; assay type: functional
# [8] = molecular target: Carbapenem-hydrolyzing beta-lactamase KPC (Klebsiella pneumoniae, UniProt Q9F663); experiment: Inhibition of carbapenem-resistant Klebsiella pneumoniae carbepenem-hydrolyzing beta-lactamase KPC-1
# Chain of Carbapenem-hydrolyzing beta-lactamase KPC (Q9F663 whole entry): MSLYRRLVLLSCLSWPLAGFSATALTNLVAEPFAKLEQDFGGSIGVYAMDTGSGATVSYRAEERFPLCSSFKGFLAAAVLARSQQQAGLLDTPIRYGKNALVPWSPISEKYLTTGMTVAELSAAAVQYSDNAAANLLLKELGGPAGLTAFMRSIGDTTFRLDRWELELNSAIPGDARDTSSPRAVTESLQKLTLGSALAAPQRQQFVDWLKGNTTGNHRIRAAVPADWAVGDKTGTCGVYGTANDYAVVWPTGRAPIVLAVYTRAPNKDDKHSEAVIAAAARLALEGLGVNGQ
# [9] = Inhibition of Pseudomonas fluorescens PF-1 beta-lactamase BIC-1 expressed in Escherichia coli DH10B carrying pSau1
# How it was run: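 BIC-1 purified from E. coli DH10B(pSau1) lysate by S-Sepharose flowthrough, then Q-Sepharose with a 0–500 mM NaCl gradient. Enzyme preincubated with varied inhibitor (clavulanate, tazobactam or sulbactam) for 3 min at 30°C. Then 100 μM benzylpenicillin added. IC50 is the inhibitor concentration halving the hydrolysis rate.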
# [10] = substrate: C[C@@H](O)[C@H]1C(=O)N2C(C(=O)O)=C(SCCNC=N)C[C@H]12; experiment: (§1) Ratio of Kcat to Km of Pseudomonas fluorescens PF-1 beta-lactamase BIC-1 expressed in Escherichia coli DH10B using nitrocefin hydrolysis
# How it was run: (§2)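 Cells from overnight 37°C TS broth culture with amoxicillin and kanamycin were sonicated. Enzyme purified by S-Sepharose (malonate pH 6.1), then Q-Sepharose (bis-Tris pH 7.2, 0–500 mM NaCl gradient), and dialyzed into 50 mM sodium phosphate pH 7. kcat and Km measured on the purified enzyme. Values are means of three independent experiments; SD within 10%.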
# [11] = substrate: CCN1CCN(C(=O)N[C@@H](C(=O)N[C@@H]2C(=O)N3[C@@H]2SC(C)(C)[C@@H]3C(=O)O)c2ccccc2)C(=O)C1=O; experiment: as §1; how it was run: as §2
# [12] = substrate: CC1(C)S[C@@H]2[C@H](NC(=O)Cc3ccccc3)C(=O)N2[C@H]1C(=O)O; experiment: as §1; how it was run: as §2
# [13] = substrate: Cc1onc(-c2ccccc2)c1C(=O)N[C@@H]1C(=O)N2[C@@H]1SC(C)(C)[C@@H]2C(=O)O; experiment: as §1; how it was run: as §2
# [14] = substrate: C[C@H]1[C@H](NC(=O)/C(=N\OC(C)(C)C(=O)O)c2csc(N)n2)C(=O)N1S(=O)(=O)O; experiment: as §1; how it was run: as §2
# [15] = substrate: CO/N=C(\C(=O)N[C@@H]1C(=O)N2C(C(=O)O)=C(COC(C)=O)CS[C@H]12)c1csc(N)n1; experiment: as §1; how it was run: as §2
# [16] = substrate: CO[C@@]1(NC(=O)Cc2cccs2)C(=O)N2C(C(=O)O)=C(COC(N)=O)CS[C@@H]21; experiment: as §1; how it was run: as §2
# [17] = substrate: CC1(C)S[C@@H]2[C@H](NC(=O)[C@H](N)c3ccccc3)C(=O)N2[C@H]1C(=O)O; experiment: as §1; how it was run: as §2
# [18] = substrate: C[C@@H](O)[C@H]1C(=O)N2C(C(=O)O)=C(S[C@@H]3CN[C@H](C(=O)N(C)C)C3)[C@H](C)[C@H]12; experiment: as §1; how it was run: as §2
# [19] = substrate: CC(=O)OCC1=C(C(=O)O)N2C(=O)[C@@H](NC(=O)Cc3cccs3)[C@H]2SC1; experiment: as §1; how it was run: as §2
# [20] = substrate: CC1(C)S[C@@H]2[C@H](NC(=O)[C@H](C(=O)O)c3ccsc3)C(=O)N2[C@H]1C(=O)O; experiment: as §1; how it was run: as §2
# [21] = substrate: C[C@@H](O)[C@H]1C(=O)N2C(C(=O)O)=C(S[C@@H]3CN[C@H](C(=O)Nc4cccc(C(=O)O)c4)C3)[C@H](C)[C@H]12; experiment: as §1; how it was run: as §2
# [22] = substrate: CO/N=C(\C(=O)N[C@@H]1C(=O)N2C(C(=O)O)=C(COC(N)=O)CS[C@H]12)c1ccco1; experiment: as §1; how it was run: as §2
# [23] = substrate: CO[C@@]1(NC(=O)C(C(=O)O)c2ccc(O)cc2)C(=O)N2C(C(=O)O)=C(CSc3nnnn3C)CO[C@@H]21; experiment: as §1; how it was run: as §2
# [24] = substrate: O=C(Cc1cccs1)N[C@@H]1C(=O)N2C(C(=O)[O-])=C(C[n+]3ccccc3)CS[C@H]12; experiment: as §1; how it was run: as §2
Molecule,Km (Pseudomonas fluorescens [1]),kcat (Pseudomonas fluorescens [1]),MIC (Escherichia coli [2]),MIC (Pseudomonas fluorescens [3]),MIC (Escherichia coli [4]),also measured
C[C@@H](O)[C@H]1C(=O)N2C(C(=O)O)=C(S[C@@H]3CN[C@H](C(=O)Nc4cccc(C(=O)O)c4)C3)[C@H](C)[C@H]12,10 µM,2 s⁻¹,0.25 µg/mL,> 16 µg/mL,0.12 µg/mL,–
CO/N=C(\C(=O)N[C@@H]1C(=O)N2C(C(=O)[O-])=C(C[N+]3(C)CCCC3)CS[C@H]12)c1csc(N)n1,–,–,0.12 µg/mL,> 16 µg/mL,–,–
CC1(C)S[C@@H]2[C@H](NC(=O)Cc3ccccc3)C(=O)N2[C@H]1C(=O)O,48 µM,31 s⁻¹,–,–,–,–
CC1(C)S[C@@H]2[C@H](NC(=O)[C@H](N)c3ccccc3)C(=O)N2[C@H]1C(=O)O,1150 µM,185 s⁻¹,–,–,–,–
Cc1onc(-c2ccccc2)c1C(=O)N[C@@H]1C(=O)N2[C@@H]1SC(C)(C)[C@@H]2C(=O)O,110 µM,15 s⁻¹,–,–,–,–
O=C(Cc1cccs1)N[C@@H]1C(=O)N2C(C(=O)[O-])=C(C[n+]3ccccc3)CS[C@H]12,770 µM,170 s⁻¹,–,–,–,–
CC1(C)S[C@@H]2[C@H](NC(=O)[C@H](N)c3ccc(O)cc3)C(=O)N2[C@H]1C(=O)O [AMOXICILLIN],–,–,> 256 µg/mL,> 256 µg/mL,4 µg/mL,MIC (Escherichia coli [5]): 4 µg/mL; MIC (Pseudomonas fluorescens [6]): > 256 µg/mL; MIC (Escherichia coli [7]): 16 µg/mL
C[C@H]1[C@H](NC(=O)/C(=N\OC(C)(C)C(=O)O)c2csc(N)n2)C(=O)N1S(=O)(=O)O [AZTREONAM],> 1000 µM,35 s⁻¹,16 µg/mL,> 256 µg/mL,–,–
CO/N=C(\C(=O)N[C@@H]1C(=O)N2C(C(=O)O)=C(COC(C)=O)CS[C@H]12)c1csc(N)n1 [CEFOTAXIME],2200 µM,20 s⁻¹,0.5 µg/mL,> 32 µg/mL,0.12 µg/mL,–
CO[C@@]1(NC(=O)Cc2cccs2)C(=O)N2C(C(=O)O)=C(COC(N)=O)CS[C@@H]21 [CEFOXITIN],825 µM,1 s⁻¹,4 µg/mL,> 256 µg/mL,1 µg/mL,–
CC(C)(O/N=C(\C(=O)N[C@@H]1C(=O)N2C(C(=O)[O-])=C(C[n+]3ccccc3)CS[C@H]12)c1csc(N)n1)C(=O)O [CEFTAZIDIME],–,–,0.5 µg/mL,2 µg/mL,0.5 µg/mL,–
CO/N=C(\C(=O)N[C@@H]1C(=O)N2C(C(=O)O)=C(COC(N)=O)CS[C@H]12)c1ccco1 [CEFUROXIME],> 1000 µM,9 s⁻¹,16 µg/mL,> 256 µg/mL,0.5 µg/mL,–
CC(=O)OCC1=C(C(=O)O)N2C(=O)[C@@H](NC(=O)Cc3cccs3)[C@H]2SC1 [CEPHALOTHIN],550 µM,250 s⁻¹,128 µg/mL,> 256 µg/mL,2 µg/mL,–
O=C(O)[C@H]1/C(=C/CO)O[C@@H]2CC(=O)N21 [CLAVULANIC ACID],–,–,–,–,–,IC50 [8]: 10.5 µM; IC50 [9]: 30 µM
C[C@@H](O)[C@H]1C(=O)N2C(C(=O)O)=C(SCCNC=N)C[C@H]12 [IMIPENEM ANHYDROUS],300 µM,50 s⁻¹,–,> 16 µg/mL,–,MIC (Escherichia coli [5]): 0.12 µg/mL; MIC (Pseudomonas fluorescens [6]): > 16 µg/mL
C[C@@H](O)[C@H]1C(=O)N2C(C(=O)O)=C(S[C@@H]3CN[C@H](C(=O)N(C)C)C3)[C@H](C)[C@H]12 [MEROPENEM],12 µM,1 s⁻¹,0.25 µg/mL,> 16 µg/mL,0.12 µg/mL,–
CO[C@@]1(NC(=O)C(C(=O)O)c2ccc(O)cc2)C(=O)N2C(C(=O)O)=C(CSc3nnnn3C)CO[C@@H]21 (some centres undefined) [MOXALACTAM],1700 µM,3 s⁻¹,0.12 µg/mL,> 256 µg/mL,0.12 µg/mL,–
CCN1CCN(C(=O)N[C@@H](C(=O)N[C@@H]2C(=O)N3[C@@H]2SC(C)(C)[C@@H]3C(=O)O)c2ccccc2)C(=O)C1=O [PIPERACILLIN],175 µM,40 s⁻¹,256 µg/mL,4 µg/mL,1 µg/mL,–
C[C@]1(Cn2ccnn2)[C@H](C(=O)O)N2C(=O)C[C@H]2S1(=O)=O [TAZOBACTAM],–,–,–,–,–,IC50 [9]: 6.5 µM
CC1(C)S[C@@H]2[C@H](NC(=O)[C@H](C(=O)O)c3ccsc3)C(=O)N2[C@H]1C(=O)O [TICARCILLIN],250 µM,15 s⁻¹,> 256 µg/mL,> 256 µg/mL,4 µg/mL,MIC (Escherichia coli [5]): 4 µg/mL; MIC (Pseudomonas fluorescens [6]): > 256 µg/mL; MIC (Escherichia coli [7]): 128 µg/mL
"Beta-lactamase (Pseudomonas fluorescens), D2WFL1 (protein) MARPSKLALSFSLLLPFLPFTSFAETWPQGDIARQKIVKLEKDFGGRIGVSAIDTGANRTFDFRADERFPLCSSFKGFLAGAVLSHSQQQEGLLEKRIDYKNRVMEPHSPISAQHSSTGMTVAQLAAAALQYSDNGATNLLLENVLGGPAGMTTFMRTLGDTTFRLDRWELELNSAIPGDDRDTSTPHAIARSLQKIALGEALQTAPRQQLVDWLIGNTTGGARIRAGVPVEWVVGDKTGTCGVYGTANDYAVIWPKTSAPIVLAIYTAKPNKEDKHSDAVIAEVTRAVLESFE",–,–,–,–,–,kcat/Km [10]: 170000 M⁻¹ s⁻¹; kcat/Km [11]: 210000 M⁻¹ s⁻¹; kcat/Km [12]: 660000 M⁻¹ s⁻¹; kcat/Km [13]: 100000 M⁻¹ s⁻¹; kcat/Km [14]: < 35000 M⁻¹ s⁻¹; kcat/Km [15]: 9000 M⁻¹ s⁻¹; kcat/Km [16]: 1000 M⁻¹ s⁻¹; kcat/Km [17]: 160000 M⁻¹ s⁻¹; kcat/Km [18]: 80000 M⁻¹ s⁻¹; kcat/Km [19]: 500000 M⁻¹ s⁻¹; kcat/Km [20]: 60000 M⁻¹ s⁻¹; kcat/Km [21]: 200000 M⁻¹ s⁻¹; kcat/Km [22]: < 9000 M⁻¹ s⁻¹; kcat/Km [23]: 1000 M⁻¹ s⁻¹; kcat/Km [24]: 220000 M⁻¹ s⁻¹
